Measured values from different studies.
Each line is one published result; the experiments were not run side by side.
Target: Estrogen receptor (ESR1, Homo sapiens, UniProt P03372)
Sequence (P03372 1-595, as in one of the studies): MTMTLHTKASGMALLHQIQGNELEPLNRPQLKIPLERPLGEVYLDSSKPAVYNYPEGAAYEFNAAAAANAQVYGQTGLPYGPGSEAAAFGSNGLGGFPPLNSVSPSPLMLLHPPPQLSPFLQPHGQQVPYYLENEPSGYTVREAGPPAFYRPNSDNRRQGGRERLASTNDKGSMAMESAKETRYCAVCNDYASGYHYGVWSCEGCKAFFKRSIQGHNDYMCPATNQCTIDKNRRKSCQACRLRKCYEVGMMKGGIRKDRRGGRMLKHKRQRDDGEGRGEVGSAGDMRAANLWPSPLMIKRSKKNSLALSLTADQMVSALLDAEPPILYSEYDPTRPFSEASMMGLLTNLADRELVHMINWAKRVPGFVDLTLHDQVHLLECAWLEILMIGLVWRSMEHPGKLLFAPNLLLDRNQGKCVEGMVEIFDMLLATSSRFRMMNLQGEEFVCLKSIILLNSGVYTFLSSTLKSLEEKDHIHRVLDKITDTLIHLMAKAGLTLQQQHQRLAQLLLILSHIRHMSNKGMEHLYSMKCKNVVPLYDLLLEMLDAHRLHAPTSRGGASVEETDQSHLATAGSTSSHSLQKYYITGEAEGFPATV

SMILES | assay | setting | quantity | value
CC(C)N1CCC[C@H]1CNC(=O)c1cn(C2CCCC2)c(=O)c2c1c1ccccc1n2C | ligand displacement, radioligand | 10 µM | inhibition | 15%
Clc1cccc(-c2cccc(Cl)c2)c1 | reporter gene, agonist, luciferase |  | Emax | < 20%
O=C(Nc1cccnn1)N1CCN([C@@H]2CCOc3cc(C(F)(F)F)ccc32)CC1 | cell-free assay | 20 µM | inhibition | 0%
COCc1c(-c2cc3cc(C)cc(OC)c3s2)c2c(N)ncnn2c1CN1CCNC(=O)C1 | ligand displacement, radioligand | 10 µM | inhibition | 6%
c1ccc(C(NCCNC(c2ccccc2)c2ccccc2)c2ccccc2)cc1 | cell-free assay | 10 µM | inhibition | 63%
Clc1ccc(-c2cc(Cl)ccc2Cl)cc1 | reporter gene, agonist, luciferase |  | Emax | < 20%
C[C@H](C(=O)N[C@H]1COc2ccccc2[C@@H]1S(C)(=O)=O)c1ccc(F)cc1 | cell-free assay | 10 µM | inhibition | 7%
COc1ccc(S(=O)(=O)N2CCCCC2)cc1C | ligand displacement, radioligand | 10 µM | inhibition | < 30%
